Columns and labels:
Human betaherpesvirus 5 [1] = test: In vitro antiviral activity against HCMV (Towne strain) in HFF (human fibroblast) cells.; assay type: functional, organism-based; conditions: Human betaherpesvirus 5, HFF
Summary of the method: (§1)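 HFF monolayers in 24-well dishes infected with about 100 PFU HCMV/cm2 of cell sheet. After adsorption, compound in growth medium added to duplicate wells at four to eight concentrations. Incubated 7 days at 37 °C, fixed and stained with crystal violet, microscopic plaques counted. Percent plaque reduction against no-drug wells regressed on log concentration to give IC50.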

HFF = test: Visual cytotoxicity was scored on Human foreskin fibroblasts (HFF cells) at the time of plaque enumeration.; assay type: functional, cell-based
Summary of the method: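 Stationary HFF cells from the plaque assays, not affected by virus, inspected microscopically for cytotoxicity at the time of plaque counting.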

Human alphaherpesvirus 1 [2] = test: In vitro antiviral activity against HSV-1 virus in BSC-1 (monkey kidney) cells.; assay type: functional, organism-based; conditions: Human alphaherpesvirus 1, BSC-1
Summary of the method: (§2)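 BSC-1 cells, 10 000/well in MEM(E) with 10% calf serum, incubated overnight at 37 °C. Drug added in quadruplicate together with HSV-1 KOS at 100 PFU/well and incubated 3 days. Read-out by ELISA with HRP-conjugated rabbit anti-HSV-1 and TMB substrate, absorbance at 450 and 570 nm. Percent absorbance reduction against virus-only wells regressed on log concentration for IC50.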

KB = test: In vitro inhibition of KB (human carcinoma) cell growth.; assay type: functional, cell-based
Summary of the method: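 KB cells, 3000–5000/well, incubated overnight at 37 °C. Compound added in quadruplicate at six to eight concentrations for 48 h (about two population doublings). Cells fixed in 95% ethanol, stained with 0.1% crystal violet, dye eluted with acidified ethanol and read at 570 nm. IC50 from regression against log concentration.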

L1210 [3] = test: concentration required to decrease the cell density in the treated cultures to one-half of the control was measured on L1210 murine Leukemia cells (in vitro); c=No significant growth inhibition observed atthe initial screen concentration; assay type: functional, cell-based, Mus musculus
L1210 [4] = test: Effect of initial screen concentration of 10 uM on the growth of L1210 Murine Leukemia cells
L1210 [5] = test: concentration required to decrease the cell density in the treated cultures to one-half of the control was measured on L1210 murine Leukemia cells (in vitro) (The highest concentration tested); assay type: functional, cell-based; conditions: Mus musculus
Summary of the method: (§3)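 L1210 cells, 2000/well, given compound the day after plating and incubated 3 days; cell density read by MTS reduction. Concentration–response in two independent experiments. IC50 is the concentration that halves cell density relative to control, averaged over the two experiments.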

Human alphaherpesvirus 1 [6] = test: Antiviral activity was determined against Herpes simplex virus-1 by ELISA test (IC50 not reached at the noted concentration tested); assay type: functional, organism-based; summary of the method: as §2
L1210 [7] = test: Effect of initial screen concentration of 1 uM on the growth of L1210 Murine Leukemia cells
Human betaherpesvirus 5 [8] = test: In vitro reduction in yield of Towne strain of HCMV in HFF (human fibroblast) cells.; assay type: functional; conditions: Human betaherpesvirus 5, HFF
Summary of the method: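 HFF in 96-well plates infected with HCMV Towne at MOI 0.5-1 PFU/cell. After adsorption, compound given in duplicate, serially diluted 1:3 from 100 to 0.14 µM. After 7 days at 37 °C, one freeze-thaw cycle, then progeny titred by 1:3 serial dilution on fresh HFF monolayers with plaque counts. IC90 taken from regression of percent inhibition against log concentration.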

L1210 [9] = test: Effect of initial screen concentration of 100 uM on the growth of L1210 Murine Leukemia cells; assay type: functional, Mus musculus
Summary of the method: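 L1210 mouse leukemia cells in RPMI 1640 with 10% heat-inactivated horse serum, 2000 cells/well. Compound added the next day and incubated 3 days. Growth read by MTS tetrazolium reduction optical density as percent of control. Screen at 100 µM, or the solubility limit; value is the mean of two or three experiments.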

L1210 [10] = test: concentration required to decrease the cell density in the treated cultures to one-half of the control was measured on L1210 murine Leukemia cells (in vitro); assay type: functional, cell-based; conditions: Mus musculus; summary of the method: as §3
Human betaherpesvirus 5 [11] = test: Antiviral activity was determined against Towne strain of HCMV by Plaque and yield reduction test; assay type: functional
Human betaherpesvirus 5 [12] = test: Antiviral activity was determined against AD169 strain of HCMV by Plaque and yield reduction test; assay type: functional, organism-based; summary of the method: as §1
Human betaherpesvirus 5 [13] = test: Antiviral activity was determined against Towne strain of HCMV by Plaque and yield reduction test (Averaged results from duplicate or triplicate experiments); assay type: functional

| Compound | IC50 (Human betaherpesvirus 5 [1]) [µM] | IC50 (HFF) [µM] | IC50 (Human alphaherpesvirus 1 [2]) [µM] | IC50 (KB) [µM] | IC50 (L1210 [3]) | Control (L1210 [4]) [%] | IC50 (L1210 [5]) [µM] | IC50 (Human alphaherpesvirus 1 [6]) [µM] | Control (L1210 [7]) [%] | IC90 (Human betaherpesvirus 5 [8]) [µM] | Control (L1210 [9]) [%] | IC50 (L1210 [10]) [µM] | IC90 (Human betaherpesvirus 5 [11]) [µM] | IC50 (Human betaherpesvirus 5 [12]) [µM] | IC90 (Human betaherpesvirus 5 [13]) [µM] |
| --- | --- | --- | --- | --- | --- | --- | --- | --- | --- | --- | --- | --- | --- | --- | --- |
| CC(=O)OC1C(CI)OC(n2c(Cl)nc3cc(Cl)c(Cl)cc32)C1OC(C)=O (centres undefined) | 2.7 | 32 | > 100 | 60 | – | – | – | – | – | – | – | – | – | – | – |
| CC1(C)OC2C(CN=[N+]=[N-])OC(n3c(Cl)nc4cc(Cl)c(Cl)cc43)C2O1 (centres undefined) | 11 | 32 | – | – | – | – | – | – | – | – | – | – | – | – | – |
| CC(=O)OC1C(CN=[N+]=[N-])OC(n2c(Cl)nc3cc(Cl)c(Cl)cc32)C1OC(C)=O (centres undefined) | 1.5 | 32 | > 100 | 70 | No significant growth | 110 | – | – | – | – | – | – | – | – | – |
| CCOC[C@H]1O[C@@H](n2c(Cl)nc3cc(Cl)c(Cl)cc32)[C@H](OC(C)=O)[C@@H]1OC(C)=O | 4.3 | 33 | > 100 | 60 | – | 83 | > 10 | – | – | – | – | – | – | – | – |
| CCCCOC[C@H]1O[C@@H](n2c(Cl)nc3cc(Cl)c(Cl)cc32)[C@H](OC(C)=O)[C@@H]1OC(C)=O | 21 | 66 | > 100 | > 100 | No significant growth | 92 | – | – | – | – | – | – | – | – | – |
| COC[C@H]1O[C@@H](n2c(Cl)nc3cc(Cl)c(Cl)cc32)[C@H](OC(C)=O)[C@@H]1OC(C)=O | 2.8 | 26 | – | 80 | No significant growth | – | – | > 100 | 95 | – | – | – | – | – | – |
| CC(=O)OC1C(CF)OC(n2c(Cl)nc3cc(Cl)c(Cl)cc32)C1OC(C)=O (centres undefined) | 0.6 | 32 | > 100 | 100 | No significant growth | 122 | – | – | – | 0.19 | – | – | – | – | – |
| CC1(C)OC2C(CCl)OC(n3c(Cl)nc4cc(Cl)c(Cl)cc43)C2O1 (centres undefined) | 14 | 32 | > 100 | 100 | – | – | – | – | – | – | – | – | – | – | – |
| CC(=O)OC1C(CBr)OC(n2c(Cl)nc3cc(Cl)c(Cl)cc32)C1OC(C)=O (centres undefined) | 2.7 | 32 | > 100 | 60 | No significant growth | – | – | – | – | – | 94 | – | – | – | – |
| CSCC1OC(n2c(Cl)nc3cc(Cl)c(Cl)cc32)C(OC(C)=O)C1OC(C)=O (centres undefined) | 4.8 | 32 | > 100 | – | – | – | – | – | – | – | – | – | – | – | – |
| CC(=O)OC1C(CCl)OC(n2c(Cl)nc3cc(Cl)c(Cl)cc32)C1OC(C)=O (centres undefined) | 1.4 | 32 | > 100 | 90 | No significant growth | 96 | – | – | – | 0.31 | – | – | – | – | – |
| OC[C@H]1O[C@@H](n2c(Cl)nc3cc(Cl)c(Cl)cc32)[C@H](O)[C@@H]1O | 2.8 | – | 102 | – | – | – | – | – | – | 1.3 | 76 | > 100 | – | – | – |
| O[C@@H]1[C@@H](CF)OC(n2c(Cl)nc3cc(Cl)c(Cl)cc32)[C@@H]1O (some centres undefined) | 0.5 | 32 | > 100 | > 100 | – | – | – | – | – | 0.22 | 81 | > 100 | – | – | – |
| [N-]=[N+]=NC[C@H]1OC(n2c(Cl)nc3cc(Cl)c(Cl)cc32)[C@H](O)[C@@H]1O (some centres undefined) | 1.5 | 32 | > 100 | 70 | – | – | – | – | – | – | 29 | 80 | 0.6 | – | – |
| CCOC[C@H]1OC(n2c(Cl)nc3cc(Cl)c(Cl)cc32)[C@H](O)[C@@H]1O (some centres undefined) | 4.6 | 26 | > 100 | 80 | – | – | – | – | – | – | 9 | 59 | – | – | – |
| CCCCOC[C@H]1OC(n2c(Cl)nc3cc(Cl)c(Cl)cc32)[C@H](O)[C@@H]1O (some centres undefined) | 14.2 | 32 | > 100 | 60 | – | – | – | – | – | – | 64 | > 100 | – | – | – |
| O[C@@H]1[C@@H](CBr)OC(n2c(Cl)nc3cc(Cl)c(Cl)cc32)[C@@H]1O (some centres undefined) | 1.5 | 32 | > 100 | 90 | – | – | – | – | – | 0.5 | 54 | 100 | – | – | – |
| CSC[C@H]1OC(n2c(Cl)nc3cc(Cl)c(Cl)cc32)[C@H](O)[C@@H]1O (some centres undefined) | 4.5 | 32 | > 100 | > 100 | – | – | – | – | – | – | 73 | > 100 | – | – | – |
| O[C@@H]1[C@@H](CI)OC(n2c(Cl)nc3cc(Cl)c(Cl)cc32)[C@@H]1O (some centres undefined) | 3.2 | 32 | > 100 | – | – | – | – | – | – | – | – | – | – | 2.9 | – |
| O[C@@H]1[C@@H](CCl)OC(n2c(Cl)nc3cc(Cl)c(Cl)cc32)[C@@H]1O (some centres undefined) | 1 | 32 | > 100 | 90 | – | – | – | – | – | – | 73 | > 100 | – | – | 0.52 |
| COC[C@H]1OC(n2c(Cl)nc3cc(Cl)c(Cl)cc32)[C@H](O)[C@@H]1O (some centres undefined) | 3 | 32 | > 100 | 90 | – | – | – | – | – | 2 | 4 | 60 | – | – | – |
| Nc1nc2c(ncn2COC(CO)CO)c(=O)[nH]1 [GANCICLOVIR] | 7.4 | > 100 | 3.5 | > 100 | – | – | – | – | – | 1.6 | – | – | – | – | – |

— ChEMBL document CHEMBL1129958, “Synthesis and antiviral activity of certain 5'-modified analogs of 2,5,6-trichloro-1-(beta-D-ribofuranosyl)benzimidazole” (J Med Chem, 1997)
